TDP2 inh: blocks human TDP2 phosphodiesterase activity; 370,000 tested, 0.34% active; inhibition, % at 12.8 µM; O95551; recombinant TDP2, T5PNP hydrolysis, p-nitrophenol absorbance 415 nm; AID 720702;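 active = inhibition above the mean of all tested compounds plus 3 SD, set per campaign, cut at about 25% in these data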;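 also: 0% = DMSO with enzyme and 100% = buffer with substrate but no TDP2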
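Test system: Human TDP2 enzyme | Reagent: 5 mM T5PNP | Compound dosing: 12.8 µM single point, 1% DMSO | Incubation: Enzyme reaction with compound for 2 h at 37 °C | Technique: p-Nitrophenol epi absorbance | Read-out: % inhibition relative to enzyme-containing and enzyme-free wells | Benchmarks: High control without enzyme, low control DMSO plus TDP2 | Replicates: Singlicate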
Rin1 Abl inh: inhibitors of human Rin1-Abl protein interaction; TR-FRET Rin1/Abl binding, biochemical; AID 588664; 360,000 tested, 0.4% active; P00519+Q13671; inhibition, % at 7.35 µM; in the data active = inhibition above about 5%, passing the limit was not always enough
LEDGF integ inh: blocks HIV-1 LEDGF/p75-dependent DNA integration. inhibition, % at 3.7 µM. TR-FRET IN-LEDGF/p75 DNA integration, Eu/Cy5. AID 743269. 370,000 tested, 0.64% active;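 active = inhibition above the screen-wide mean plus 3 SD, cut at about 13% in these data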;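 also: signal is the Cy5 over europium emission ratio at 671 and 618 nm; 0% = plate median of compound wells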
MBD2 inh: blocks human MBD2 binding to methylated DNA. TR-FRET, MBD2 binding to methylated oligonucleotide. inhibition, % at 4.4 µM. 370,000 tested, 0.31% active. AID 686964; in the data active = inhibition above about 13%
UHRF1 binding: human UHRF1 methylated DNA binding inhibitors. Q96T88. UHRF1 binding to methylated oligo, TR-FRET. inhibition, % at 4.4 µM. 370,000 tested, 0.75% active; in the data active = inhibition above about 21%;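 also: UHRF1 SRA domain binding a hemimethylated CpG hairpin DNA probe; 0% = median of test compound wells and 100% = reference inhibitor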
Rin1 Abl conf: confirmation of inhibitors of human Rin1-Abl interaction; TR-FRET Rin1-Abl binding, purified proteins; inhibition, % at 7.35 µM; 1,300 tested, 49% active; shares compounds with Rin1 Abl inh; in the data active = inhibition above about 6.5%
GFP quench: counter-screen for Rin1-Abl inhibitors: GFP fluorescence quenchers | inhibitors/quenchers counterscreen | inhibition, % at 6.75 µM | AID 602125 | 1,300 tested, 8.5% active | shares compounds with Rin1 Abl inh; in the data active = inhibition above about 6.5%;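 also: ABL1-eGFP fusion protein alone without its partner RIN1-SBP; 0% = protein with vehicle and 100% = wells lacking protein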
GFP quench dose: quenches GFP in dose response, Rin1-Abl counter-screen | GFP fluorescence interference/quenching counterscreen | IC50, µM | 230 tested, under 10 active | shares compounds with Rin1 Abl inh; call rule not given here;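 also: ABL1-eGFP fusion protein alone without its RIN1 binding partner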
UHRF1 ctr MBD2: inhibits human UHRF1 binding to methylated oligonucleotide, MBD2 counter-screen; 1,000 tested, 25% active; inhibition, % at 4.4 µM; TR-FRET; shares compounds with MBD2 inh; in the data active = inhibition above about 21%;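 also: UHRF1 SRA domain binding a labeled hemimethylated CpG hairpin DNA; 0% = vehicle only and 100% = reference inhibitor with vehicle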
MBD2 DBD conf: confirmation of human MBD2-DBD methylated oligonucleotide binding inhibitors | inhibition, % at 4.4 µM | shares compounds with MBD2 inh | AID 720531 | 1,000 tested, 26% active | TR-FRET MBD2-DBD binding to methylated oligonucleotide
TDP2 inh conf: confirmation of human TDP2 inhibitors; 1,100 tested, 22% active; inhibition, % at 12.8 µM; shares compounds with TDP2 inh; recombinant human TDP2, absorbance read-out; in the data active = inhibition above about 25%;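 also: 0% = vehicle with enzyme and 100% = no enzyme buffer only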
IN multimer up: HIV-1 integrase multimerization activation, counter-screen; shares compounds with LEDGF integ inh; activation, % at 7.7 µM; TR-FRET HIV-1 integrase multimerization, biochemical; 2,000 tested, 17% active; in the data active = activation above about 8.9%
TRFRET interf: counter-screen for LEDGF/p75 integration inhibitors: TR-FRET optical interference | TR-FRET optical interference counterscreen, HIV-1 IN multimerization | shares compounds with LEDGF integ inh | inhibition, % at 7.7 µM | 2,000 tested, under 10 active;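 active = inhibition above the mean over all tested compounds plus 3 SD, which no compound reached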;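 also: 0% = integrase with antibodies and DMSO and 100% = antibodies without integrase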
LEDGF integ conf: confirmation of HIV-1 LEDGF/p75-dependent integration inhibitors; shares compounds with LEDGF integ inh; TR-FRET LEDGF/p75-dependent HIV-1 integration, biochemical; inhibition, % at 3.7 µM; 2,000 tested, 36% active
* = called active by the depositor; / = no result given. An excerpt weighted towards active compounds, which were near 1.9% of everything screened. Rule as the data show it, unless noted: active = inhibition above about 14%; inactive = the rest.

SMILES	TDP2 inh	Rin1 Abl inh	LEDGF integ inh	MBD2 inh	UHRF1 binding	Rin1 Abl conf	GFP quench	UHRF1 ctr MBD2	MBD2 DBD conf	IN multimer up	TRFRET interf	LEDGF integ conf	others
O=c1c2cc(O)c(O)cc2oc2cc(O)c(C3OC(CO)C(O)C(O)C3O)c(O)c12 (configuration not stated)	-3.2	28.6*	81.6*	43.0*	60.3*	30.5*	8.4*	45.1*	40.2*	69.8*	-351.4	86.2*
CCC1CCCCN1C(=O)n1ncc(C(O)(c2ccccc2)c2ccccc2)n1 (configuration not stated)	3.0	/	-0.5	1.5	3.4	/	/	/	/	/	/	/
CCOc1ccc(NC(=S)N2CCC(C(=O)c3ccc(F)cc3)CC2)cc1	6.5	-0.8	2.0	3.8	0.4	/	/	/	/	/	/	/
Cc1c2ccncc2cc2c1[nH]c1ccccc12	7.9	-12.6	-5.3	-1.1	-12.8	/	/	/	/	/	/	/
c1ccc(-n2nc3c(ccc4cnnc43)[nH]2)cc1	-5.3	-2.2	-0.8	14.9*	18.9	/	/	4.1	4.3	/	/	/
CN(C)c1cccc(CNC(=O)c2ccc3nc([C@H]4C[C@H](O)[C@@H](CO)O4)[nH]c3c2)c1	-2.0	-2.8	-5.5	4.4	3.1	/	/	/	/	/	/	/
Cc1c(N=C2C=CC(=O)c3ccccc32)c(=O)n(-c2ccccc2)n1C	23.7	-5.8	5.8	-16.9	-10.1	/	/	/	/	/	/	/
CCn1c(C)nc2cc(C(=O)N/N=C/c3ccc(O)c(O)c3O)ccc21	-9.5	45.2*	73.2*	16.1*	19.1	53.0*	23.1*	3.3	2.2	52.5*	-264.4	70.1*
CC1NC(=O)NC1CCCCCC(=O)Nc1ccc(F)cc1 (configuration not stated)	4.5	84.2*	83.5*	4.1	-3.8	98.2*	0.0	/	/	-2.3	11.8	92.6*	GFP quench dose=>67.5
Cc1cc(=O)n(C2CCS(=O)(=O)C2)[nH]1 (configuration not stated)	70.4*	11.7*	22.1*	13.8*	17.2	0.2	-0.9	-1.9	1.6	-2.4	8.7	-0.3	TDP2 inh conf=26.2*
COc1ccc(CNS(=O)(=O)c2cc(-c3cc(C)no3)ccc2C)cc1OC	6.2	4.4	-4.0	1.6	-0.2	/	/	/	/	/	/	/
Cc1ccc(OCc2nnc(SCC(=O)Nc3ccc4c(c3)OCO4)n2Cc2ccco2)cc1	7.3	/	-1.1	-5.5	-0.7	/	/	/	/	/	/	/
CC(=O)Nc1ccc(S(=O)(=O)NC(CC(=O)O)c2ccc(OC(C)C)cc2)cc1 (configuration not stated)	5.5	2.2	-2.7	16.6*	23.2*	/	/	11.5	4.7	/	/	/
CC(=O)Nc1sc2c(c1-c1nc3ccccc3s1)CN(C(C)C)CC2	-5.0	-5.3	2.5	36.1*	2.9	/	/	24.1*	57.0*	/	/	/
O=C(CCc1nc(-c2ccc(Cl)cc2)no1)OCc1ccc(Br)cc1	39.8*	-0.4	15.8*	14.9*	27.6*	/	/	5.6	5.0	-0.4	1.9	-3.9	TDP2 inh conf=3.8
O=C1c2ccccc2C(=O)N1/N=C/c1ccc(O)c(O)c1	10.3	11.1*	30.3*	-1.0	1.3	-2.6	6.3	/	/	22.7*	-80.7	58.6*
CCCN(C(=O)c1cc2c(s1)CCC2)c1c(N)n(Cc2ccccc2)c(=O)[nH]c1=O	16.0	2.2	3.8	13.4*	11.1	/	/	13.9	17.7*	/	/	/
Oc1ccc(/C=C/c2cc(O)cc(O)c2)cc1	-3.8	-2.3	1.6	-3.8	-0.7	/	/	/	/	/	/	/
O=C1Cc2cccc(=O)c(O)c2C(=O)O1	8.3	8.2*	20.5*	13.2*	27.6*	9.6*	5.2	27.7*	11.1	6.1	-30.7	25.8*
Cc1c(F)cccc1NC(=O)CCCCCC1NC(=O)NC1C (configuration not stated)	5.0	86.3*	77.6*	5.3	-1.9	97.5*	-0.9	/	/	-1.0	5.0	88.9*	GFP quench dose=>67.5
COc1ccc(/C=C2/C(=O)N(c3ccccc3)N=C2C)cc1OC	76.8*	18.5*	26.7*	8.5	13.7	0.9	-0.3	/	/	1.6	-8.1	-5.7
CC(C(=O)O)N1C(=O)/C(=C/C=C/c2ccco2)SC1=S (configuration not stated)	2.8	13.5*	93.2*	101.5*	101.0*	9.7*	20.1*	103.2*	110.2*	47.6*	-169.2	88.2*
CC(c1ccccc1)n1cc(C(=O)N2CCCC2)nn1 (configuration not stated)	-0.6	/	-0.6	-4.2	0.6	/	/	/	/	/	/	/
CC1=NN(c2ccccc2)C(=O)/C1=C/c1cccc(C)c1	78.7*	9.4*	15.9*	7.4	15.9	1.0	1.9	/	/	0.7	-3.5	1.9
O=C1CCCC(O)=C1N=Nc1ccc(C(=O)O)cc1	-13.4	6.7*	22.1*	14.8*	54.2*	2.2	3.2	55.6*	18.6*	37.5*	-188.5	32.4*
CC(=O)Oc1ccc(/C=C2/C(=O)N(c3ccccc3)N=C2C)cc1	71.0*	10.8*	50.8*	23.6*	16.2	-1.6	0.2	/	/	0.8	-3.9	-1.8
COC(=O)[C@]12C[C@H](CC(=O)NCc3ccc(OC)c(OC)c3)C(=O)N(Cc3ccccc3)C1=C[C@H](COCc1ccccc1)O[C@@H]2C	-7.3	/	-3.1	-2.9	0.0	/	/	/	/	/	/	/
